Data reported in ChEMBL document CHEMBL1128321, “Piperazinylalkyl heterocycles as potential antipsychotic agents” (J Med Chem, 1995).

Columns and labels:
Rattus norvegicus [1] = assay: Conditioned avoidance response activity was determined by the ability to block the conditioned avoidance of a foot shock (ip); type: functional
Procedure, shortened: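 Male Fischer 344 rats (300–500 g) were trained on a single-lever discrete-trial task in which a lever press avoids an impending shock. Block of avoidance was scored at the time of peak effect. […] The percentage of rats failing to escape the shock (escape loss) was also recorded.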

Rattus norvegicus [2] = assay: Percentage of animals failing to escape shock was measured, affording a rough index for nonspecific sedation at 5 mg/kg(ip)
Rattus norvegicus [3] = assay: Conditioned avoidance response activity was determined by the ability to block the conditioned avoidance of a foot shock at 15 mg/kg(ip); type: functional
Procedure, shortened: (§1)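 Male Fischer 344 rats (300–500 g) trained on a discrete-trial single-lever task, pressing the lever to avoid an impending shock; block of responding read at time of peak effect. Escape loss = percent of animals failing to escape the shock; >20% escape loss with CAR inhibition taken as potential for sedation.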

[4] = target: T1, 5-hydroxytryptamine receptor 1A (Rattus norvegicus, UniProt P19327); assay: Binding affinity was determined against 5-hydroxytryptamine 1A receptor using […]
T1 sequence (P19327 whole entry): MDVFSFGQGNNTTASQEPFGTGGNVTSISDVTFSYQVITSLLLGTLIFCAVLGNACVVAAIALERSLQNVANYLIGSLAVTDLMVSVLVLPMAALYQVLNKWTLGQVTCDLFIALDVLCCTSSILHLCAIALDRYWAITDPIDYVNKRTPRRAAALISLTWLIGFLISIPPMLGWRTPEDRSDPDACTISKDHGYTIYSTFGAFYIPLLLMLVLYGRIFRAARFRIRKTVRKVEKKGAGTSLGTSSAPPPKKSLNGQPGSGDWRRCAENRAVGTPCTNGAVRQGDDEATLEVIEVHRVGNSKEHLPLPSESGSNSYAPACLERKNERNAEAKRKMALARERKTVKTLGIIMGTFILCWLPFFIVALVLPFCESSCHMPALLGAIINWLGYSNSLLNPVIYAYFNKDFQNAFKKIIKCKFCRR

[5] = Stability half-life at pH-2; stable; type: physicochemical
Procedure, shortened: (§2)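 Half-life measured in solution at pH 2, about 3 × 10⁻³ M compound in citric acid–phosphate buffer at 22 °C.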

Rattus norvegicus [6] = assay: Percentage of animals failing to escape the shock was measured and affords a rough index for nonspecific sedation at 5 mg/kg(ip)(>20% esc loss = potential for sedation); type: functional; procedure, shortened: as §1
[7] = Stability half-life at pH-2; type: physicochemical; procedure, shortened: as §2
Rattus norvegicus [8] = assay: Conditioned avoidance response activity was determined by the ability to block the conditioned avoidance of a foot shock at 5 mg/kg(ip); type: functional; procedure, shortened: as §1

| Ki [4] [nM] | T1/2 [5] | half-life [7] [h] | Compound | ED50 (Rattus norvegicus [1]) [mg/kg] | Esc loss (Rattus norvegicus [2]) [%] | inhibition in vivo at 15 mg/kg (Rattus norvegicus [3]) [%] | Esc loss (Rattus norvegicus [6]) [%] | inhibition in vivo at 5 mg/kg (Rattus norvegicus [8]) [%] |
| --- | --- | --- | --- | --- | --- | --- | --- | --- |
|  |  |  | O=C1CC2(CCCC2)CC(=O)N1CCCCN1CCN(c2ncccn2)CC1 [BUSPIRONE] | 4.5 |  |  |  |  |
| 32 | Stable |  | COc1ccccc1N1CCN(Cc2ccc(CN3CCCCCCC3=O)o2)CC1.O=C(O)CCC(=O)O |  | 19 | 99 |  |  |
|  |  | 1.37 | CC(C)Oc1ccccc1N1CCN(Cc2ccc(CN3CCCCC3=O)n2C)CC1 [RWJ-25730] |  |  | 98 | 8 | 87 |
| 29 | Stable |  | CC(C)Oc1ccccc1N1CCN(Cc2ccc(CN3CCCCCCC3=O)o2)CC1.O=C(O)CCC(=O)O |  | 1 | 76 |  |  |
